ChEMBL document CHEMBL4689842, “EUbOPEN Chemogenomics Library wave 1” (2021)

Tested on: Fibroblast
Experiment: Multiplex assay against human fibroblast
Format: toxicity, cell-based
In short: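 Cells stained live at seeding with Hoechst33342, BioTracker Green Microtubule Cytoskeleton Dye, MitoTracker Red and Annexin V Alexa Fluor 680 were imaged on a CQ1 microscope at 37°C and 5% CO2 after compound addition. Their classification by CellPathfinder machine-learning gating ran from Hoechst high-intensity objects versus normal cells, to healthy, pyknosed or fragmented nuclei among normal cells, to mitotic or apoptotic among pyknosed cells. Tubulin, mitochondrial-mass and membrane-permeability phenotypes are per cents of healthy-nucleus cells.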

[1] = 12 h, 1 µM, compound concentration 1 uM, replicate 1
[2] = 12 h, 1 µM, compound concentration 1 uM, replicate 2
[3] = 12 h, 10 µM, compound concentration 10 uM, replicate 1
[4] = 12 h, 10 µM, compound concentration 10 uM, replicate 2
[5] = 24 h, 1 µM, compound concentration 1 uM, replicate 1
[6] = 24 h, 1 µM, compound concentration 1 uM, replicate 2
[7] = 24 h, 10 µM, compound concentration 10 uM, replicate 1
[8] = 24 h, 10 µM, compound concentration 10 uM, replicate 2
[9] = 48 h, 1 µM, compound concentration 1 uM, replicate 1
[10] = 48 h, 1 µM, compound concentration 1 uM, replicate 2
[11] = 48 h, 10 µM, compound concentration 10 uM, replicate 1
[12] = 48 h, 10 µM, compound concentration 10 uM, replicate 2

## C[C@@H](Oc1cc(-n2cnc3ccc(CN4CCN(C)CC4)cc32)sc1C(N)=O)c1ccccc1C(F)(F)F [GSK-461364]
[1]
  Population Apoptotic (%): 75%
  Population Fragmented Nuclei (%): 30%
  Population Healthy Nuclei (%): 36%
  Population Hoechst High Intensity Objects (%): 14%
  Population Membrane Permeable-Phenotype (%): 34%
  Population Mitochondria Different-Phenotype (%): 11%
  Population Mitotic Cells (%): 25%
  Population Normal (%): 85%
  Population Pyknosed Nuclei (%): 33%
  Population Tubulin-Different-Phenotype (%): 69%
[2]
  Population Apoptotic (%): 12%
  Population Fragmented Nuclei (%): 12%
  Population Healthy Nuclei (%): 71%
  Population Hoechst High Intensity Objects (%): 4%
  Population Membrane Permeable-Phenotype (%): 12%
  Population Mitochondria Different-Phenotype (%): 35%
  Population Mitotic Cells (%): 87%
  Population Normal (%): 95%
  Population Pyknosed Nuclei (%): 16%
  Population Tubulin-Different-Phenotype (%): 30%
[3]
  Population Apoptotic (%): 78%
  Population Fragmented Nuclei (%): 29%
  Population Healthy Nuclei (%): 40%
  Population Hoechst High Intensity Objects (%): 25%
  Population Membrane Permeable-Phenotype (%): 21%
  Population Mitochondria Different-Phenotype (%): 47%
  Population Mitotic Cells (%): 21%
  Population Normal (%): 74%
  Population Pyknosed Nuclei (%): 30%
  Population Tubulin-Different-Phenotype (%): 90%
[4]
  Population Apoptotic (%): 40%
  Population Fragmented Nuclei (%): 13%
  Population Healthy Nuclei (%): 55%
  Population Hoechst High Intensity Objects (%): 9%
  Population Membrane Permeable-Phenotype (%): 71%
  Population Mitochondria Different-Phenotype (%): 100%
  Population Mitotic Cells (%): 59%
  Population Normal (%): 90%
  Population Pyknosed Nuclei (%): 31%
  Population Tubulin-Different-Phenotype (%): 100%
[5]
  Population Apoptotic (%): 70%
  Population Fragmented Nuclei (%): 31%
  Population Healthy Nuclei (%): 44%
  Population Hoechst High Intensity Objects (%): 17%
  Population Membrane Permeable-Phenotype (%): 12%
  Population Mitochondria Different-Phenotype (%): 25%
  Population Mitotic Cells (%): 29%
  Population Normal (%): 82%
  Population Pyknosed Nuclei (%): 24%
  Population Tubulin-Different-Phenotype (%): 80%
[6]
  Population Apoptotic (%): 50%
  Population Fragmented Nuclei (%): 14%
  Population Healthy Nuclei (%): 68%
  Population Hoechst High Intensity Objects (%): 4%
  Population Membrane Permeable-Phenotype (%): 18%
  Population Mitochondria Different-Phenotype (%): 35%
  Population Mitotic Cells (%): 50%
  Population Normal (%): 95%
  Population Pyknosed Nuclei (%): 17%
  Population Tubulin-Different-Phenotype (%): 28%
[7]
  Population Apoptotic (%): 60%
  Population Fragmented Nuclei (%): 35%
  Population Healthy Nuclei (%): 42%
  Population Hoechst High Intensity Objects (%): 43%
  Population Membrane Permeable-Phenotype (%): 35%
  Population Mitochondria Different-Phenotype (%): 54%
  Population Mitotic Cells (%): 40%
  Population Normal (%): 56%
  Population Pyknosed Nuclei (%): 22%
  Population Tubulin-Different-Phenotype (%): 78%
[8]
  Population Apoptotic (%): 82%
  Population Fragmented Nuclei (%): 10%
  Population Healthy Nuclei (%): 47%
  Population Hoechst High Intensity Objects (%): 6%
  Population Membrane Permeable-Phenotype (%): 90%
  Population Mitochondria Different-Phenotype (%): 100%
  Population Mitotic Cells (%): 17%
  Population Normal (%): 93%
  Population Pyknosed Nuclei (%): 41%
  Population Tubulin-Different-Phenotype (%): 100%
[9]
  Population Apoptotic (%): 70%
  Population Fragmented Nuclei (%): 42%
  Population Healthy Nuclei (%): 44%
  Population Hoechst High Intensity Objects (%): 21%
  Population Membrane Permeable-Phenotype (%): 20%
  Population Mitochondria Different-Phenotype (%): 8%
  Population Mitotic Cells (%): 30%
  Population Normal (%): 78%
  Population Pyknosed Nuclei (%): 13%
  Population Tubulin-Different-Phenotype (%): 76%
[10]
  Population Apoptotic (%): 25%
  Population Fragmented Nuclei (%): 31%
  Population Healthy Nuclei (%): 62%
  Population Hoechst High Intensity Objects (%): 12%
  Population Membrane Permeable-Phenotype (%): 18%
  Population Mitochondria Different-Phenotype (%): 11%
  Population Mitotic Cells (%): 75%
  Population Normal (%): 87%
  Population Pyknosed Nuclei (%): 5%
  Population Tubulin-Different-Phenotype (%): 34%
[11]
  Population Apoptotic (%): 90%
  Population Fragmented Nuclei (%): 52%
  Population Healthy Nuclei (%): 31%
  Population Hoechst High Intensity Objects (%): 45%
  Population Membrane Permeable-Phenotype (%): 22%
  Population Mitochondria Different-Phenotype (%): 45%
  Population Mitotic Cells (%): 9%
  Population Normal (%): 54%
  Population Pyknosed Nuclei (%): 15%
  Population Tubulin-Different-Phenotype (%): 68%
[12]
  Population Apoptotic (%): 75%
  Population Fragmented Nuclei (%): 39%
  Population Healthy Nuclei (%): 58%
  Population Hoechst High Intensity Objects (%): 38%
  Population Membrane Permeable-Phenotype (%): 5%
  Population Mitochondria Different-Phenotype (%): 27%
  Population Mitotic Cells (%): 25%
  Population Normal (%): 61%
  Population Pyknosed Nuclei (%): 2%
  Population Tubulin-Different-Phenotype (%): 84%
